Data reported in ChEMBL document CHEMBL4177756, “Small Molecule Neuropilin-1 Antagonists Combine Antiangiogenic and Antitumor Activity with Immune Modulation through Reduction of Transforming Growth Factor Beta (TGFβ) Production in Regulatory T-Cells” (J Med Chem, 2018).
pIC50, pKd: −log10 of the molar value. One block for each molecule: values may come before it. Activity calls are given as the source filed them. The rule behind the calls is not given here.

Assays:
[1] = biological target: T1, Neuropilin-1 (Homo sapiens, UniProt O14786); test: Binding affinity to N-terminal His6-tagged recombinant human NRP1-b1 domain expressed in Escherichia coli Rosetta Gami 2 (DE3) pLysS cells by SPR method
Procedure, shortened: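 Human NRP1-b1 (residues 273–427, His6-tagged) was amine-coupled to a CM5 chip at high and low density; an unmodified spot served as reference. Runs were at 25 °C in PBS with 0.05% P20 and 3% DMSO. Compound was tested as 2-fold dilutions from 16 µM to 31 nM with 60 s injections. KD was taken from steady-state responses, DMSO-corrected; mean ± SD of the two surfaces.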

[2] = tested on: Mus musculus; test: Cmax in BALB/c mouse at 2 mg/kg, iv administered as bolus dose by LC-MS method; assay type: ADME, organism-based; parameters: dose 2 mg/kg, route intravenous; details: in vivo
Procedure, shortened: (§1)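 Female BALB/c mice, 6–8 weeks old, received 2 mg/kg as a tail-vein bolus formulated in 7.5% DMSO. Blood was taken by cardiac puncture at 5, 15, 30, 60, 180 and 240 min. Plasma was separated by centrifugation, snap-frozen and assayed by LC-MS/MS with electrospray ionization.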

[3] = species: Homo sapiens; test: Antiinvasive activity in VEGFA-induced NRP1 expressing human A375P spheroids at 30 uM after 7 days; assay type: functional
[4] = tested on: HUVEC; test: Antimigratory activity in HUVEC assessed as delay in VEGFA-induced wound closure at 30 uM after 5 days; assay type: functional, cell-based; details: Homo sapiens
Procedure, shortened: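 HUVECs were starved overnight in 1% EBM, then wounded at 95% confluence. Wells received 1% EGM with 0.1% DMSO, 25 ng/mL VEGF-A and/or 30 μM compound. Migration into the wound was imaged every 2 h by live-cell imaging. Three independent experiments, 12 replicates per treatment.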

[5] = biological target: T2, Neuropilin-2 (Homo sapiens) (UniProt O60462); test: Binding affinity to His6-tagged recombinant human NRP2 at 62.5 to 1000 nM treated for 60 secs by SPR method
T2 sequence (whole entry): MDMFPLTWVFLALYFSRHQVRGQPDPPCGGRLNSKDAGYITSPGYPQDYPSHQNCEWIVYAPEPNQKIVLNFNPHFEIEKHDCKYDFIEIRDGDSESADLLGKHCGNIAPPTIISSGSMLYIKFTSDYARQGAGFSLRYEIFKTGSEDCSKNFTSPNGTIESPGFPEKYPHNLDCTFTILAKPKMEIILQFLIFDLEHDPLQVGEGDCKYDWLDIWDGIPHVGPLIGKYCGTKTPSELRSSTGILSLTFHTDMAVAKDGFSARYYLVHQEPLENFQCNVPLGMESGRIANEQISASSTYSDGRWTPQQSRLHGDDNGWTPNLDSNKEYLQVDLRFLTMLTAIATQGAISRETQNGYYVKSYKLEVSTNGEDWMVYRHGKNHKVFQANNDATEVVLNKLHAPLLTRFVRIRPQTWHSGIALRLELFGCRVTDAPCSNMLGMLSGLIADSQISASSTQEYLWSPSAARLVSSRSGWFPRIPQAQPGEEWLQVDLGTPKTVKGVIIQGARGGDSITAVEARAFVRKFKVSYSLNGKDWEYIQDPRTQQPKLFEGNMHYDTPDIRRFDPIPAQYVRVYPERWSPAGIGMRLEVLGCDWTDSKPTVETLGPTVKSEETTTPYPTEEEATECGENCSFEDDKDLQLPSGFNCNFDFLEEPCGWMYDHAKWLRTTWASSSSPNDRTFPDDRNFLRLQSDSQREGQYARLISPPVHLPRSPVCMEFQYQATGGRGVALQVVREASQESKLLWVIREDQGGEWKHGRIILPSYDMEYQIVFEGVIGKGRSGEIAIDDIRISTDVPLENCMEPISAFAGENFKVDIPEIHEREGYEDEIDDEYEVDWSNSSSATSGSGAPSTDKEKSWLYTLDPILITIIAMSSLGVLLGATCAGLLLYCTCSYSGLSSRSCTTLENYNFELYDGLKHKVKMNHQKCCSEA

[6] = tested on: Mus musculus; test: Volume of distribution in BALB/c mouse at 2 mg/kg, iv administered as bolus dose by LC-MS method; assay type: ADME, organism-based; details: in vivo; procedure, shortened: as §1
[7] = tested on: Aorta; test: Antiangiogenic activity in wild type C57Bl/6 mouse aortic ring assessed as inhibition of VEGFA-induced vessel sprouting at 30 uM after 7 days relative to control; assay type: functional
Procedure, shortened: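 Thoracic aortas from female wild-type C57Bl/6 mice were cut into 0.5 mm rings, serum-starved overnight, and embedded in rat-tail type 1 collagen. Rings were cultured in OptiMEM with 2.5% FBS containing 0.1% DMSO, 25 ng/mL VEGF-A and/or 30 μM compound at 37 °C for 7 days, with medium changed on days 3 and 5. They were then fixed and stained with isolectin B4 and SMA, and sprout area was quantified by image analysis.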

[8] = biological target: T1, Neuropilin-1; test: Inhibition of biotinylated VEGF-A binding to N-terminal His6-tagged recombinant human NRP1-b1 domain expressed in Escherichia coli Rosetta Gami 2 (DE3) pLysS cells after 2 hrs
[9] = tested on: Mus musculus; test: Half life in BALB/c mouse at 2 mg/kg, iv administered as bolus dose by LC-MS method; assay type: ADME, organism-based; details: in vivo; procedure, shortened: as §1
[10] = species: Homo sapiens; test: Antiinvasive activity in NRP1 expressing human A375P spheroids at 30 uM after 7 days; assay type: functional
[11] = species: Mus musculus; test: Immunomodulating activity in C57/Bl6 mouse Nrp1-positive Treg cells assessed as inhibition of glioma conditioned media-induced TGFbeta production at 500 nM preincubated for 2 hrs followed by glioma conditioned media challenge measured after 12 hrs by ELISA; assay type: functional
Procedure, shortened: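 CD4+ Nrp1+ splenic T cells from 6-week-old C57/Bl6 mice were plated at 200000 per well on anti-CD3ε with anti-CD28 and expanded 72 h. Cells were pretreated 2 h with DMSO or 500 nM compound. They were then given 50% conditioned medium from serum-starved GL261 cells, and TGFβ was measured by ELISA after 12 h.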

[12] = biological target: T1, Neuropilin-1; test: Binding affinity to N-terminal His6-tagged recombinant human NRP1-b1 domain expressed in Escherichia coli Rosetta Gami 2 (DE3) pLysS cells at 200 uM treated every 2 mins by ITC method
[13] = tested on: Mus musculus; test: Tmax in BALB/c mouse at 2 mg/kg, iv administered as bolus dose by LC-MS method; assay type: ADME, organism-based; details: in vivo; procedure, shortened: as §1
[14] = biological target: T1, Neuropilin-1; test: Inhibition of biotinylated VEGF-A binding to human NRP1 expressed in human DU145 cells after 2 hrs; assay type: cell-based
[15] = tested on: HUVEC; test: Antiangiogenic activity in HUVEC co-cultured with HDF assessed as inhibition of VEGFA-induced tubular network length at 30 uM after 4 days by immunofluorescence method relative to control; assay type: functional; details: Homo sapiens, 96 h
Procedure, shortened: (§2)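 HDF were grown to confluence in 24-well plates and 10000 HUVECs were seeded on top in endothelial growth medium with 1% FBS. Cocultures received 0.1% DMSO, VEGF 25 ng/mL, 30 μM compound, or compound plus VEGF, for 4 days at 37 °C. They were ethanol-fixed and stained for von Willebrand factor. Branch points, network area and length were scored in four fields per well; three independent experiments.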

[16] = tested on: HUVEC; test: Antimigratory activity in VEGFA-induced HUVEC at 30 uM after 4 hrs by transwell assay relative to control; assay type: functional, Homo sapiens
Procedure, shortened: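 Transwell chemotaxis used 8 µm pore PET inserts. The bottom chamber held serum-free medium with or without 25 ng/mL VEGF-A, 0.1% DMSO, or 30 µM compound. HUVECs in serum-free EBM were added to the top chamber and incubated at 37 °C for 4 h. Non-migrated cells were removed, and membranes were fixed and stained. Migrated cells were counted in three random fields per well across five independent experiments, reported as mean ± SEM.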

[17] = tested on: Mus musculus; test: AUC (infinity) in BALB/c mouse at 2 mg/kg, iv administered as bolus dose by LC-MS method; assay type: ADME, organism-based; parameters: dose 2 mg/kg, route intravenous, time infinity; details: in vivo; procedure, shortened: as §1
[18] = tested on: HUVEC; test: Antimigratory activity in HUVEC at 30 uM after 4 hrs by transwell assay; assay type: functional, cell-based; details: Homo sapiens
Procedure, shortened: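 HUVECs (1.5×10^5 per well, serum-free EBM) were placed in upper inserts with 8 µm pores. The bottom chamber held serum-free medium with 25 ng/mL VEGF-A, 0.1% DMSO, 30 μM compound, or VEGF-A plus compound. After 4 h at 37 °C, cells that migrated were stained and counted in three random fields; five independent experiments.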

[19] = biological target: T1, Neuropilin-1; test: Inhibition of VEGF-A-stimulated NRP1-mediated VEGFR2 phosphorylation at Tyr1175 in HUVEC at 30 uM preincubated for 30 mins followed by VEGFA stimulation measured after 10 mins by immunoblot method relative to control; assay type: cell-based
Procedure, shortened: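 Confluent HUVECs serum-starved 16 h in 0.5% serum, preincubated 30 min with 3, 10 or 30 µM compound, 0.1% DMSO or medium, then 1 ng/mL VEGF-A for 10 min. RIPA lysates were immunoblotted. Densitometry of pVEGF-R2/KDR was normalised to total VEGF-R2/KDR, from three independent experiments, means ± SEM.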

[20] = tested on: HUVEC; test: Antiangiogenic activity in HUVEC co-cultured with HDF assessed as inhibition of number of VEGFA-induced branch points in tubular networks at 30 uM after 4 days by immunofluorescence method relative to control; assay type: functional; details: Homo sapiens, 96 h; procedure, shortened: as §2

T1 sequence (O14786 whole entry, the tested form may be a part): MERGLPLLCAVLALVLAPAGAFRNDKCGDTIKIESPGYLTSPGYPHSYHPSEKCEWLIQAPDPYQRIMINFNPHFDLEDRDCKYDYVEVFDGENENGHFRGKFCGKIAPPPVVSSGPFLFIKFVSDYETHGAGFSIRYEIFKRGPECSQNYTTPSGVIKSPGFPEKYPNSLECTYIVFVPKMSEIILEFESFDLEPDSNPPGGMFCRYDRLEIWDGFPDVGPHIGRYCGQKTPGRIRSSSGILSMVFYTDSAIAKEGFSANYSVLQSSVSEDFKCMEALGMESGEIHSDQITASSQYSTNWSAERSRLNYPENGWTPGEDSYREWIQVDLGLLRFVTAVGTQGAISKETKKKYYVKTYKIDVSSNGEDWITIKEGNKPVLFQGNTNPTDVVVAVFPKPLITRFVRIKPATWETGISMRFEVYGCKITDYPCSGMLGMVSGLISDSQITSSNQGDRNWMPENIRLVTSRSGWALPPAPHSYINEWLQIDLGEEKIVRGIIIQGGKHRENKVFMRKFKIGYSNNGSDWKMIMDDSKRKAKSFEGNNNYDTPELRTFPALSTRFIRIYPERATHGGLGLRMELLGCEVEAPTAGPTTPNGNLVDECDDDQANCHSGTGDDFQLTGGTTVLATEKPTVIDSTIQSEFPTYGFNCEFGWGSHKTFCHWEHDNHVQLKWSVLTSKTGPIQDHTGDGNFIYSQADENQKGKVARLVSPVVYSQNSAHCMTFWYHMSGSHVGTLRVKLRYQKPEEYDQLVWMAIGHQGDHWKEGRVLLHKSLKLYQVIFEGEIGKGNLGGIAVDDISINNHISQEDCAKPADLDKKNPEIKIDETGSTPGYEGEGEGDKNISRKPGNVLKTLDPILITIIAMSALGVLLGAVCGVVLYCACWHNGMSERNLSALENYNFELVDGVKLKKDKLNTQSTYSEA

SMILES: N=C(N)NCCC[C@H](NC(=O)c1sccc1NS(=O)(=O)c1cc(-c2ccc3c(c2)CNC3)cc2c1OCC2)C(=O)O
pKd [1]: 5.66

SMILES: N=C(N)NCCC[C@H](NC(=O)c1sccc1NS(=O)(=O)c1cc(-c2cccc3c2CNC3)cc2c1OCC2)C(=O)O
pKd [1]: 5.61

SMILES: N=C(N)NCCC[C@H](NC(=O)c1sccc1NS(=O)(=O)c1cc(-c2cccc(CN)c2)cc2c1OCC2)C(=O)O
pKd [1]: 5.61

SMILES: N=C(N)NCCC[C@H](NC(=O)c1sccc1NS(=O)(=O)c1cc(-c2ccccc2CN)cc2c1OCC2)C(=O)O
pKd [1]: 5.73

SMILES: N=C(N)NCCC[C@H](NC(=O)c1sccc1NS(=O)(=O)c1cc(-c2ccccc2CN2CCC(C(N)=O)CC2)cc2c1OCC2)C(=O)O
pKd [1]: 5.69

More lines, main results first:

pKd [1]: 5.82
SMILES: N=C(N)NCCC[C@H](NC(=O)c1sccc1NS(=O)(=O)c1cc(-c2ccccc2CN2CCC(N3CCOCC3)CC2)cc2c1OCC2)C(=O)O

Cmax [2]: 1678 ng/mL | Activity [5]: inactive | Vd [6]: 4396.82 mL/kg | pIC50 [8]: 6.22 | t1/2 [9]: 4.29 h | Ka [12]: 4.14 ×10⁶ /M | Tmax [13]: 4.8 min | pIC50 [14]: 5.80 | AUC [17]: 2379 ng·h/mL | pKd [1]: 5.88 | inhibition [19]: 50%
SMILES: N=C(N)NCCC[C@H](NC(=O)c1sccc1NS(=O)(=O)c1cc(-c2ccc(CN)cc2)cc2c1OCC2)C(=O)O
Activity [3]: Active | Activity [4]: Active | fold change (FC) [7]: 7 | Activity [10]: inactive | inhibition [11]: Active | inhibition at 30 µM [15]: 40% | Activity [16]: >60% | Activity [18]: inactive | inhibition at 30 µM [20]: 41%

pKd [1]: 5.81
SMILES: N=C(N)NCCC[C@H](NC(=O)c1sccc1NS(=O)(=O)c1cc(-c2cccc(CN3CCC(C(N)=O)CC3)c2)cc2c1OCC2)C(=O)O

pKd [1]: 5.73
SMILES: N#CCC1CCN(Cc2ccccc2-c2cc3c(c(S(=O)(=O)Nc4ccsc4C(=O)N[C@@H](CCCNC(=N)N)C(=O)O)c2)OCC3)CC1

pKd [1]: 5.93
SMILES: N=C(N)NCCC[C@H](NC(=O)c1sccc1NS(=O)(=O)c1cc(-c2cccc(CN3CCCCC3)c2)cc2c1OCC2)C(=O)O
